From ChEMBL document CHEMBL1146370 (Bioorg Med Chem, 2007)

What was measured:
Vasopressin V1a receptor = Vasopressin V1a receptor (Homo sapiens, UniProt P37288); test: Binding affinity for human cloned vasopressin V1a receptor expressed in CHO cells; assay type: cell-based
Procedure, shortened: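 Whole-cell competition binding on CHO cells stably expressing human V1a, grown in alpha-MEM with 10% FBS and 250 ug/ml G418. Cells were plated at least 2 days ahead and incubated 30 min at 37 °C in HEPES/BSA/DMEM buffer (pH 7.0) with 1 nM [3H]AVP and 5 test concentrations (usually 0.1–1000 nM), in triplicate. Nonspecific binding was set with 100 nM AVP. Bound radioactivity was SDS-lysed and scintillation-counted. Curve-fit IC50 was converted to Ki with a 0.61 factor.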

[1] = Cmax in Sprague-Dawley rat brain at 20 mg/kg, po; assay type: ADME, organism-based; parameters: dose 20 mg/kg, route oral
Procedure, shortened: (§1)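 Sprague-Dawley rats were gavaged with 20 mg/kg in 23% hydroxypropyl-beta-cyclodextrin with 0.68% lactic acid; the screen co-dosed three compounds per animal. Blood was taken by cardiac puncture under CO2 anesthesia into sodium heparin at 0.25, 0.5, 1, 2, 4, 8, 12 and 24 h, from 3 rats per time point. Plasma was separated within 1 h. Plasma and brain levels were measured by LC/MS.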

[2] = Half life in Sprague-Dawley rat brain at 20 mg/kg, po; assay type: ADME, organism-based; parameters: dose 20 mg/kg, route oral; procedure, shortened: as §1
[3] = Tmax in Sprague-Dawley rat plasma at 20 mg/kg, po; assay type: ADME, organism-based; parameters: dose 20 mg/kg, route oral; procedure, shortened: as §1
[4] = Cmax in Sprague-Dawley rat plasma at 20 mg/kg, po; assay type: ADME, organism-based; parameters: dose 20 mg/kg, route oral; procedure, shortened: as §1
[5] = Half life in Sprague-Dawley rat plasma at 20 mg/kg, po; assay type: ADME, organism-based; parameters: dose 20 mg/kg, route oral; procedure, shortened: as §1
[6] = Drug level in dog brain at 10 mg/kg, po after 4 hrs; assay type: ADME, organism-based, Canis lupus familiaris; parameters: dose 10 mg/kg, route oral; details: read-out: Drug uptake
Procedure, shortened: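 A single dog received an oral dose of 10 mg/kg in 10% DMSO/90% PEG300. Brain regions (cortex, brain stem, cerebellum, hypothalamus, hippocampus) and blood were frozen and stored at −70 °C. Samples were homogenized in pH 9.4 buffer, extracted with ethyl acetate with an extraction reference added, reconstituted in acetonitrile, and quantified by ESI LC/MS/MS against spiked control brain standards.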

Chain of Vasopressin V1a receptor (P37288 whole entry): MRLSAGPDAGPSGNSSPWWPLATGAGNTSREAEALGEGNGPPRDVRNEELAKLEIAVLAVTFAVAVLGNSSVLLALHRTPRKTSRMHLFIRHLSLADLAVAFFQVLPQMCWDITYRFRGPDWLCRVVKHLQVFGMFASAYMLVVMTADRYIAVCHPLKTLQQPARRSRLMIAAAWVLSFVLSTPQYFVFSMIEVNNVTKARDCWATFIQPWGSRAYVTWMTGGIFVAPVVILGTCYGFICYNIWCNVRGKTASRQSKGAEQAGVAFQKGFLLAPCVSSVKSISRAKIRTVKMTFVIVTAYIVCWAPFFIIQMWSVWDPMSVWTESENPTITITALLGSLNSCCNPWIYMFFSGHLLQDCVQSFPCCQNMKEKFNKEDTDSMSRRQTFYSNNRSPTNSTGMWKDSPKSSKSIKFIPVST

Compound	IC50 (Vasopressin V1a receptor) [nM]	Ki (Vasopressin V1a receptor) [nM]	also measured
CC(=O)NC1C(=O)N(C(C(=O)OCc2ccccc2)C2(C)OCCO2)[C@@H]1/C=C/c1ccccc1 (stereo not given in full)	> 20000	–	–
C[C@@H](NC(=O)[C@H](CC(=O)N1CCC(CCN2CCCCC2)CC1)N1C(=O)[C@@H](N2C(=O)OC[C@@H]2c2ccccc2)[C@H]1/C=C/c1ccccc1)c1ccccc1	–	179	–
CC1(C(C(=O)OCc2ccccc2)N2C(=O)C(NC(=O)Nc3ccccc3)[C@H]2/C=C/c2ccccc2)OCCO1 (stereo not given in full)	> 5000	–	–
CC1(C(C(=O)OCc2ccccc2)N2C(=O)C(C)(C)[C@H]2/C=C/c2ccccc2)OCCO1 (stereo not given in full)	> 20000	–	–
CC(C)(C)C(=O)C(C(=O)OCc1ccccc1)N1C(=O)[C@@H](N2C(=O)OC[C@@H]2c2ccccc2)[C@H]1C=O (stereo not given in full)	> 20000	–	–
O=C(CN1C(=O)[C@@H](N2C(=O)OC[C@@H]2c2ccccc2)[C@H]1/C=C/c1ccccc1)OCc1ccccc1	400	–	–
CC1(C(C(=O)OCC[Si](C)(C)C)N2C(=O)[C@@H](N3C(=O)OC[C@@H]3c3ccccc3)[C@H]2/C=C/c2ccccc2)OCCO1 (stereo not given in full)	405	–	–
O=C(NCc1cccc(C(F)(F)F)c1)[C@@H](CCC(=O)N1CCN(CC2CCCCC2)CC1)N1C(=O)[C@@H](N2C(=O)OC[C@@H]2c2ccccc2)[C@H]1/C=C/c1ccccc1	–	> 12	–
O=C(NCc1cccc(C(F)(F)F)c1)[C@H](CC(=O)N1CCN(C2CCCCC2)CC1)N1C(=O)[C@@H](N2C(=O)OC[C@@H]2c2ccccc2)[C@H]1/C=C/c1ccccc1	–	30	–
CN(C)CCCNC(=O)[C@H](CC(=O)NCc1cccc(C(F)(F)F)c1)N1C(=O)[C@@H](N2C(=O)OC[C@@H]2c2ccccc2)[C@H]1/C=C/c1ccccc1	–	> 600	–
O=C(OCc1ccccc1)C(C(=O)c1ccccc1)N1C(=O)[C@@H](N2C(=O)OC[C@@H]2c2ccccc2)[C@H]1/C=C/c1ccccc1 (stereo not given in full)	100	–	–
CN(Cc1cccc(C(F)(F)F)c1)C(=O)[C@@H](CC(=O)N1CCC(N2CCCCC2)CC1)N1C(=O)[C@@H](N2C(=O)OC[C@@H]2c2ccccc2)[C@H]1/C=C/c1ccccc1	–	–	Cmax [1]: 48 ng/mL; half-life [2]: 6 h; Tmax [3]: 4 h; Cmax [4]: 160 ng/mL; half-life [5]: 4 h
CC1(C(C(=O)OCc2ccccc2)N2C(=O)C(N)[C@H]2/C=C/c2ccccc2)OCCO1 (stereo not given in full)	> 20000	–	–
CC(C)C[C@@H](C(=O)N1CCC(CCN2CCCCC2)CC1)N1C(=O)[C@@H](N2C(=O)OC[C@@H]2c2ccccc2)[C@H]1/C=C/c1ccccc1	–	–	concentration at 4 h [6]: 100 nM
O=C(NCc1cccc(C(F)(F)F)c1)[C@H](CC(=O)N1CCC(CCN2CCCCC2)CC1)N1C(=O)[C@@H](N2C(=O)OC[C@@H]2c2ccccc2)[C@H]1/C=C/c1ccccc1	–	23	–
O=C(C[C@@H](C(=O)N1CCN(CCc2ccccc2)CC1)N1C(=O)[C@@H](N2C(=O)OC[C@@H]2c2ccccc2)[C@H]1/C=C/c1ccccc1)NCc1cccc(C(F)(F)F)c1	–	6100	–
CN(C)CCNC(=O)[C@H](CC(=O)NCc1cccc(C(F)(F)F)c1)N1C(=O)[C@@H](N2C(=O)OC[C@@H]2c2ccccc2)[C@H]1/C=C/c1ccccc1	–	> 600	–
CC(C)C[C@@H](C(=O)NCc1ccccc1Cl)N1C(=O)[C@@H](N2C(=O)OC[C@@H]2c2ccccc2)[C@H]1/C=C/c1ccccc1	1000	–	–
O=C(NCc1cccc(C(F)(F)F)c1)[C@@H](CC(=O)N1CCC(N2CCCCC2)CC1)N1C(=O)[C@@H](N2C(=O)OC[C@@H]2c2ccccc2)[C@H]1/C=C/c1ccccc1	–	–	Cmax [4]: 50 ng/mL
CC(C)(C)C(=O)C(C(=O)OCc1ccccc1)N1C(=O)[C@@H](N2C(=O)OC[C@@H]2c2ccccc2)[C@H]1CCc1ccccc1 (stereo not given in full)	> 500	–	–
CC(C)(C)C(=O)C(C(=O)OCc1ccccc1)N1C(=O)[C@@H](N2C(=O)OC[C@@H]2c2ccccc2)[C@H]1/C=C/c1ccco1 (stereo not given in full)	2	–	–

Compound	IC50 (Vasopressin V1a receptor) [nM]	Ki (Vasopressin V1a receptor) [nM]	also measured
CC1(C(C(=O)O)N2C(=O)[C@@H](N3C(=O)OC[C@@H]3c3ccccc3)[C@H]2/C=C/c2ccccc2)OCCO1 (stereo not given in full)	> 5000	–	–
O=C(NCc1cccc(C(F)(F)F)c1)[C@H](CC(=O)N1CCN(C2CCCC2)CC1)N1C(=O)[C@@H](N2C(=O)OC[C@@H]2c2ccccc2)[C@H]1/C=C/c1ccccc1	–	< 60	–
O=C(NCc1cccc(C(F)(F)F)c1)[C@H](CC(=O)N1CCN(CCN2CCCC2)CC1)N1C(=O)[C@@H](N2C(=O)OC[C@@H]2c2ccccc2)[C@H]1/C=C/c1ccccc1	–	< 60	–
O=C(NCc1ccc(F)c(C(F)(F)F)c1)[C@H](CCC(=O)N1CCN(C2CCCCC2)CC1)N1C(=O)[C@@H](N2C(=O)OC[C@@H]2c2ccccc2)[C@H]1/C=C/c1ccccc1	–	< 30	–
O=C(NCc1cccc(C(F)(F)F)c1)[C@@H](CCC(=O)N1CCC(N2CCCCC2)CC1)N1C(=O)[C@@H](N2C(=O)OC[C@@H]2c2ccccc2)[C@H]1/C=C/c1ccccc1	–	30	–
C[C@@H](NC(=O)[C@@H](CC(=O)N1CCC(N2CCCCC2)CC1)N1C(=O)[C@@H](N2C(=O)OC[C@@H]2c2ccccc2)[C@H]1/C=C/c1ccccc1)c1ccccc1	–	–	Cmax [1]: 20 ng/mL; half-life [2]: 6 h; Tmax [3]: 4 h; Cmax [4]: 100 ng/mL; half-life [5]: 2.5 h
CC1(C(C(=O)OCc2ccccc2)N2C(=O)[C@@H](N3C(=O)OC[C@@H]3c3ccccc3)[C@H]2/C=C/c2ccccc2)OCCO1 (stereo not given in full)	45	–	–
CC1(C(C(=O)OCc2ccccc2)N2C(=O)[C@@H](N3C(=O)c4ccccc4C3=O)[C@H]2/C=C/c2ccccc2)OCCO1 (stereo not given in full)	61000	–	–
CCCN1CCN(C(=O)CC[C@@H](C(=O)NCc2cccc(C(F)(F)F)c2)N2C(=O)[C@@H](N3C(=O)OC[C@@H]3c3ccccc3)[C@H]2/C=C/c2ccccc2)CC1	–	1.19	–
C[C@H](NC(=O)[C@H](CC(=O)N1CCC(CCN2CCCCC2)CC1)N1C(=O)[C@@H](N2C(=O)OC[C@@H]2c2ccccc2)[C@H]1/C=C/c1ccccc1)c1ccccc1	–	8.7	–
CC(C)C[C@@H](C(=O)N1CCC(N2CCCCC2)CC1)N1C(=O)[C@@H](N2C(=O)OC[C@@H]2c2ccccc2)[C@H]1/C=C/c1ccccc1	54	–	–
O=C(NCc1cccc(C(F)(F)F)c1)[C@@H](CC(=O)N1CCN(N2CCCC2)CC1)N1C(=O)[C@@H](N2C(=O)OC[C@@H]2c2ccccc2)[C@H]1/C=C/c1ccccc1	–	27.5	–
O=C(NCc1cccc(C(F)(F)F)c1)[C@H](CCC(=O)N1CCN(C2CCCCC2)CC1)N1C(=O)[C@@H](N2C(=O)OC[C@@H]2c2ccccc2)[C@H]1/C=C/c1ccccc1	–	0.27	–
CC(C)C[C@@H](C(=O)NCc1ccccc1)N1C(=O)[C@@H](N2C(=O)OC[C@@H]2c2ccccc2)[C@H]1/C=C/c1ccccc1	128	–	–
O=C(NCc1cccc(C(F)(F)F)c1)[C@H](CCC(=O)N1CCN(CCc2ccccc2)CC1)N1C(=O)[C@@H](N2C(=O)OC[C@@H]2c2ccccc2)[C@H]1/C=C/c1ccccc1	–	1.17	–
O=C(CC[C@@H](C(=O)NCc1cccc(C(F)(F)F)c1)N1C(=O)[C@@H](N2C(=O)OC[C@@H]2c2ccccc2)[C@H]1/C=C/c1ccccc1)NCCN1CCCCC1	–	9	–
CC(C)C[C@@H](C(=O)NCc1ccc(Cl)cc1)N1C(=O)[C@@H](N2C(=O)OC[C@@H]2c2ccccc2)[C@H]1/C=C/c1ccccc1	262	–	–
C[C@@H](NC(=O)[C@H](CC(=O)N1CCC(N2CCCCC2)CC1)N1C(=O)[C@@H](N2C(=O)OC[C@@H]2c2ccccc2)[C@H]1/C=C/c1ccccc1)c1cccc(C(F)(F)F)c1	–	> 6	–
O=C(NCc1cccc(C(F)(F)F)c1)[C@H](CCC(=O)N1CCC(CN2CCCCC2)CC1)N1C(=O)[C@@H](N2C(=O)OC[C@@H]2c2ccccc2)[C@H]1/C=C/c1ccccc1	–	1.95	–
CC(C)(C)C(=O)[C@@H](C(=O)N1CCC(CCN2CCCCC2)CC1)N1C(=O)[C@@H](N2C(=O)OCC2c2ccccc2)C1/C=C/c1ccccc1 (single isomer, unassigned)	85	–	–
C[C@@H](NC(=O)[C@@H](CC(=O)N1CCC(N2CCCCC2)CC1)N1C(=O)[C@@H](N2C(=O)OC[C@@H]2c2ccccc2)[C@H]1/C=C/c1ccccc1)c1cccc(C(F)(F)F)c1 [SRX246]	–	1.27	–
